From the M2OR odorant receptor database

Legend:
Conditions in all cases: stereoisomer not certain
UniProt A2ATE5 = target: T1, UniProt A2ATE5
T1 sequence (whole entry): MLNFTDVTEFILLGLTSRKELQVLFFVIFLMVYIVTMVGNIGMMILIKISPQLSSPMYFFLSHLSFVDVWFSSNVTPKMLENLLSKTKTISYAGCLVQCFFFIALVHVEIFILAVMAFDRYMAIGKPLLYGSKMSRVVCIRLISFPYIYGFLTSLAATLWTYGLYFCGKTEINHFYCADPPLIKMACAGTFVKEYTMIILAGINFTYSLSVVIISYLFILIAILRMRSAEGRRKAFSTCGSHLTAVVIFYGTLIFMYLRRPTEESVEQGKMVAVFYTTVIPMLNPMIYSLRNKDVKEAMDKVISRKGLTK
How it was run: (§1)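 Each entry records the cell line, G-protein, co-transfected protein and tags used. Methods varied with the source, often transient luciferase assays in mammalian cell lines. A receptor–molecule pair is called responsive (active) if the original authors judged its signal statistically different from baseline and non-responsive (inactive) otherwise.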

UniProt A2AVB0 = target: T2, UniProt A2AVB0
T2 sequence (whole entry): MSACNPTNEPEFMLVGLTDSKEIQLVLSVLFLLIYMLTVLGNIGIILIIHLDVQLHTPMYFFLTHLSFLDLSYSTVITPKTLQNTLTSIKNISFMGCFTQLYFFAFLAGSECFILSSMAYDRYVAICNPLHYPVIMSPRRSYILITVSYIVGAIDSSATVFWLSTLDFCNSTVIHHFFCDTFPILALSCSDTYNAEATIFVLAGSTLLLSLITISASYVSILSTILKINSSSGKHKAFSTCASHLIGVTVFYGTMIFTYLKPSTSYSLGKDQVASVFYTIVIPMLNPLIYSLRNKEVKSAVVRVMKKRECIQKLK
How it was run: as §1

UniProt E9PVX1 = target: T3, UniProt E9PVX1
T3 sequence (whole entry): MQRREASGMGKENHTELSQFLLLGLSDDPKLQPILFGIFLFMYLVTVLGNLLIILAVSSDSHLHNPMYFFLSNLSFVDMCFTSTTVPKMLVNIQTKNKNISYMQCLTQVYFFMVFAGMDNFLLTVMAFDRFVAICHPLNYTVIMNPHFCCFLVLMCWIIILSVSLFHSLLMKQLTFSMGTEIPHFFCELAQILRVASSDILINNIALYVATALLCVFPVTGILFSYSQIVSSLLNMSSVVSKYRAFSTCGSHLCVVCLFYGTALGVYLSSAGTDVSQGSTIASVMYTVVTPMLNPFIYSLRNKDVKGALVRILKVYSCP
How it was run: as §1

UniProt E9PZ66 = target: T4, UniProt E9PZ66
T4 sequence (whole entry): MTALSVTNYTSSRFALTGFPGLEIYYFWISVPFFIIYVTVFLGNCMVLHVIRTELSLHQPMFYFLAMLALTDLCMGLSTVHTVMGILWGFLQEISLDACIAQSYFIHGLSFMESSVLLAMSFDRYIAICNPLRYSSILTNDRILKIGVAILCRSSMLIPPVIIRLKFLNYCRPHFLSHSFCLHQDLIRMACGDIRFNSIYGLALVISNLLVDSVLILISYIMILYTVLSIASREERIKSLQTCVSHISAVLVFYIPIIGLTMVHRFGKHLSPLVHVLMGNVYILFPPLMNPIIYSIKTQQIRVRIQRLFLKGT
How it was run: as §1

UniProt E9Q4X7 = target: T5, UniProt E9Q4X7
T5 sequence (whole entry): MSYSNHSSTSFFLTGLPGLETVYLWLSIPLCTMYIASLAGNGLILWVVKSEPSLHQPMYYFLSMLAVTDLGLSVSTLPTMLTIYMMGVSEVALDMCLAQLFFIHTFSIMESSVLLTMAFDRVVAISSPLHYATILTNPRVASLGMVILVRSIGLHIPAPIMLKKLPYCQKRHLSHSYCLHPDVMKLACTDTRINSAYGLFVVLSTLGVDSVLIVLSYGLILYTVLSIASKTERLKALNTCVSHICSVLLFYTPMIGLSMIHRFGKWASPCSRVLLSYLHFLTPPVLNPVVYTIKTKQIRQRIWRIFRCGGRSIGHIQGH
How it was run: as §1

UniProt E9Q546 = target: T6, UniProt E9Q546
T6 sequence (whole entry): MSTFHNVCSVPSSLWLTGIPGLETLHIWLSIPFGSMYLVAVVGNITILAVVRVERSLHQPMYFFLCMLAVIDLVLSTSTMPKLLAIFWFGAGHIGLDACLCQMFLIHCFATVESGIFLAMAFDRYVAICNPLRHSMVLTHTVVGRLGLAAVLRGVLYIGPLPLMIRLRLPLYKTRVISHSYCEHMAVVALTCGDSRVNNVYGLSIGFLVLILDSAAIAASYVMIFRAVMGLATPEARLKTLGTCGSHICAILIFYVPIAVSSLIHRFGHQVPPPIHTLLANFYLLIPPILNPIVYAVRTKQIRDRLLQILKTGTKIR
How it was run: as §1

UniProt E9Q6Z7 = target: T7, UniProt E9Q6Z7
T7 sequence (whole entry): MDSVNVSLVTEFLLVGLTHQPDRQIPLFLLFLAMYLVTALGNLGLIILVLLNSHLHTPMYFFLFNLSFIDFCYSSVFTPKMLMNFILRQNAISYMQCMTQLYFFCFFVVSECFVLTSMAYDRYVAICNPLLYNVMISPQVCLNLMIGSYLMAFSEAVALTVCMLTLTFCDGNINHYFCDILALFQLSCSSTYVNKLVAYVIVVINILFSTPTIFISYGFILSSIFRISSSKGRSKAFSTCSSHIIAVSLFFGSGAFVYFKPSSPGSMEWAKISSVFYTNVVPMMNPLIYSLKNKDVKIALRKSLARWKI
How it was run: as §1

UniProt A2AVB5 = target: T8, UniProt A2AVB5
T8 sequence (whole entry): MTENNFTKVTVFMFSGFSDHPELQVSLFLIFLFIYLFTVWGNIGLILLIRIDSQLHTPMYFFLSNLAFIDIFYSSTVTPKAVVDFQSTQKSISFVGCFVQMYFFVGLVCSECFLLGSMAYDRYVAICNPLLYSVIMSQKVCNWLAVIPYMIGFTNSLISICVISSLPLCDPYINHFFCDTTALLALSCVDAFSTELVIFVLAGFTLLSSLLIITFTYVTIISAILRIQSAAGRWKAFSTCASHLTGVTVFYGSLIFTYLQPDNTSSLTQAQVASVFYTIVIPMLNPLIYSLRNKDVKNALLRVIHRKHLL
How it was run: as §1

UniProt B2RVX8 = target: T9, UniProt B2RVX8
T9 sequence (whole entry): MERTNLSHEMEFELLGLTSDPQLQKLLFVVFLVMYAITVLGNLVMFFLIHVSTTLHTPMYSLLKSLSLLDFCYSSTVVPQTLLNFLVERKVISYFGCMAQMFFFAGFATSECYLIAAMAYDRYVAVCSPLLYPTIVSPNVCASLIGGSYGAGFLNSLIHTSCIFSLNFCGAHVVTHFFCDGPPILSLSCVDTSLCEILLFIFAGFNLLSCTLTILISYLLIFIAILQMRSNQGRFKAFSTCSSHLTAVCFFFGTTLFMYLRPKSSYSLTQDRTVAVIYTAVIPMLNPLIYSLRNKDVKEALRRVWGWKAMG
How it was run: as §1

UniProt K7N609 = target: T10, UniProt K7N609
T10 sequence (whole entry): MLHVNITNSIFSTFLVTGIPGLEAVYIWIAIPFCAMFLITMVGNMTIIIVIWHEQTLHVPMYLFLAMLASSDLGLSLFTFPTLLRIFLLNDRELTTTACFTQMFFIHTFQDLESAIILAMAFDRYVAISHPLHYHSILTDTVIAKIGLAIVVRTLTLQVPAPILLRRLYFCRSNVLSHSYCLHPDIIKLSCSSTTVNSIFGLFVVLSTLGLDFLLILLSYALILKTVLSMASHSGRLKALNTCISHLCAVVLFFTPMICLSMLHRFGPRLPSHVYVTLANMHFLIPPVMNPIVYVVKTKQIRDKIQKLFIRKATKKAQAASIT
How it was run: as §1

UniProt E1BM68 = target: T11, UniProt E1BM68
T11 sequence (whole entry): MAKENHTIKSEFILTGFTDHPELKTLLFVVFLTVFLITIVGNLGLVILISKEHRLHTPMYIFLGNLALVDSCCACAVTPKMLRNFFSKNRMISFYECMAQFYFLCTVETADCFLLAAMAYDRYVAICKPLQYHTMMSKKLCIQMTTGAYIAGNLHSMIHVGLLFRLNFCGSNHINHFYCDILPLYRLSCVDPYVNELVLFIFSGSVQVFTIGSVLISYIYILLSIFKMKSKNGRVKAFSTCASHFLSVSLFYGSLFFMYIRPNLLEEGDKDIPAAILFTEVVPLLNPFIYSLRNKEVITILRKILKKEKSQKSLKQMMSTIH
How it was run: as §1

UniProt E9QAT7 = target: T12, UniProt E9QAT7
T12 sequence (whole entry): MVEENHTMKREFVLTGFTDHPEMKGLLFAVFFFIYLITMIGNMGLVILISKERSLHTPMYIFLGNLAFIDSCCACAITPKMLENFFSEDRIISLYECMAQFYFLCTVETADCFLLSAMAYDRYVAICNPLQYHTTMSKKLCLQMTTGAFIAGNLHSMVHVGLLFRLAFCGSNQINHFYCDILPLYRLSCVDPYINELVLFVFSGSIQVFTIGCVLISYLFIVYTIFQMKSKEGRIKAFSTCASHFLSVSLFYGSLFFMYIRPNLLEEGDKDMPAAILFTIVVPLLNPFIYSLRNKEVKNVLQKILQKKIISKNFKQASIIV
How it was run: as §1

Measured: odorant receptor agonist call

CC(=O)OC1(C)CCC23CC1C(C)(C)C2CCC3C (centres undefined)
inactive: UniProt A2ATE5 | UniProt A2AVB0 | UniProt E9PVX1 | UniProt E9PZ66 | UniProt E9Q4X7 | UniProt E9Q546 | UniProt E9Q6Z7

CC(C)=CCCC(C)CCO (centres undefined)
not listed: UniProt E1BM68 | UniProt E9QAT7
inactive: all other assays above

COc1nccnc1C(C)C
active: UniProt E1BM68
not listed: UniProt A2AVB5 | UniProt B2RVX8 | UniProt K7N609
inactive: all other assays above

CCSSCC
inactive: UniProt A2ATE5 | UniProt A2AVB0 | UniProt E9PVX1 | UniProt E9PZ66 | UniProt E9Q4X7 | UniProt E9Q546 | UniProt E9Q6Z7

CCCCCCCCS
not listed: UniProt E1BM68 | UniProt E9QAT7
inactive: all other assays above

COC(OC)c1ccccc1
inactive: UniProt A2ATE5 | UniProt A2AVB0 | UniProt E9PVX1 | UniProt E9PZ66 | UniProt E9Q4X7 | UniProt E9Q546 | UniProt E9Q6Z7

O=C(O)CCCCCCCCC(=O)O
inactive: UniProt A2ATE5 | UniProt A2AVB0 | UniProt E9PVX1 | UniProt E9PZ66 | UniProt E9Q4X7 | UniProt E9Q546 | UniProt E9Q6Z7

C=C(C)C1CCC2(C)OC2C1 (centres undefined)
inactive: UniProt A2ATE5 | UniProt A2AVB0 | UniProt E9PVX1 | UniProt E9PZ66 | UniProt E9Q4X7 | UniProt E9Q546 | UniProt E9Q6Z7
